Screening data from PubChem BioAssay.
UHRF1 binding: UHRF1 methyl-DNA binding inhibition; inhibition, % at 4.4 µM; Q96T88; AID 687016; 370,000 tested, 0.75% active; UHRF1 binding to methylated oligo, TR-FRET; in the data active = inhibition above about 21%;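 note: UHRF1 SRA domain binding a hemimethylated CpG hairpin DNA probe; 0% = median of test compound wells and 100% = reference inhibitor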
Casp6 inh: blocks human caspase-6 cleavage activity; AID 686996; purified caspase-6, Z-VEID-R110 cleavage fluorescence; P55212; inhibition, % at 12.5 µM; 350,000 tested, 0.53% active;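 active = mean inhibition across replicates at least about 35%, with every replicate also reaching that limit, limit read from the data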;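 note: 0% = median of neutral control wells and 100% = no fluorescence left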
Target sequence (P55212 24-179 limits assumed): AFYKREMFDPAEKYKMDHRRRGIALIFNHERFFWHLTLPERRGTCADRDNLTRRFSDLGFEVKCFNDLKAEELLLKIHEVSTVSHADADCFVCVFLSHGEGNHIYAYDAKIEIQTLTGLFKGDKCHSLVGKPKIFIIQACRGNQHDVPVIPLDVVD
Target sequence (P55212 194-293 limits assumed): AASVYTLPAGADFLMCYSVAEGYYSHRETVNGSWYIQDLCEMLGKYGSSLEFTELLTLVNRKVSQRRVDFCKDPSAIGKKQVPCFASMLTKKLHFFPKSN
TDP2 inh: blocks human TDP2 phosphodiesterase activity; O95551; recombinant TDP2, T5PNP hydrolysis, p-nitrophenol absorbance 415 nm; inhibition, % at 12.8 µM; 370,000 tested, 0.34% active; AID 720702;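 active = inhibition above the mean of all tested compounds plus 3 SD, set per campaign, cut at about 25% in these data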;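 note: 0% = DMSO with enzyme and 100% = buffer with substrate but no TDP2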
Target sequence (O95551 whole entry, looked up): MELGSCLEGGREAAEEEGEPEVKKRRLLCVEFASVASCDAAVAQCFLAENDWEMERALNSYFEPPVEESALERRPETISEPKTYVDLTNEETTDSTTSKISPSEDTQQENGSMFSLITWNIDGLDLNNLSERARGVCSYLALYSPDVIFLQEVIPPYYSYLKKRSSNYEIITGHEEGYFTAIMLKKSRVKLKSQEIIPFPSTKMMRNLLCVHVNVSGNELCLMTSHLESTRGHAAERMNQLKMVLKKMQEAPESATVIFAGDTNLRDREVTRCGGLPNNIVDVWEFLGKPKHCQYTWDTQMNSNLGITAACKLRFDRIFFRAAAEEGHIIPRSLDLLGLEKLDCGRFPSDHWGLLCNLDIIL
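System: recombinant human TDP2 / Amount: 120 nM TDP2 per well / Also added: 5 mM T5PNP chromogenic substrate / Doses: 12.8 µM single point, 1% DMSO / Incubation: 2 h at 37 °C / Detection: p-Nitrophenol epi absorbance / Evaluation: % inhibition relative to enzyme-containing and enzyme-free wells / Repeats: singlicate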
NSD2 inh: blocks human histone methyltransferase NSD2 | O96028 | NSD2 peptide methylation, AlphaScreen, 120 min | inhibition, % at 12.5 µM | 310,000 tested, 0.54% active | AID 743445; in the data active = inhibition above about 50%
MBD2 DNA inh: inhibitors of human MBD2 binding to methylated oligonucleotide; Q9UBB5; TR-FRET; inhibition, % at 4.4 µM; 370,000 tested, 0.31% active; AID 686964; in the data active = inhibition above about 13%
LEDGF integ inh: blocks HIV-1 LEDGF/p75-dependent DNA integration; inhibition, % at 3.7 µM; TR-FRET IN-LEDGF/p75 DNA integration, Eu/Cy5; 370,000 tested, 0.64% active; AID 743269;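 active = inhibition above the screen-wide mean plus 3 SD, cut at about 13% in these data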;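 note: signal is the Cy5 over europium emission ratio at 671 and 618 nm; 0% = plate median of compound wells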
IN multimer up: activates HIV-1 integrase multimerization in LEDGF counter-screen. shares compounds with LEDGF integ inh. TR-FRET HIV-1 integrase multimerization, biochemical. activation, % at 7.7 µM. 2,000 tested, 17% active. AID 1053131; in the data active = activation above about 8.9%
TRFRET interf: counter-screen for LEDGF/p75 integration inhibitors: TR-FRET optical interference; shares compounds with LEDGF integ inh; TR-FRET optical interference counterscreen, HIV-1 IN multimerization; inhibition, % at 7.7 µM; 2,000 tested, under 10 active; AID 1053135;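 active = inhibition above the mean over all tested compounds plus 3 SD, which no compound reached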;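 note: 0% = integrase with antibodies and DMSO and 100% = antibodies without integrase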
IN-LEDGF confirm: LEDGF/p75-dependent HIV-1 integration inhibition, confirmation; shares compounds with LEDGF integ inh; TR-FRET LEDGF/p75-dependent HIV-1 integration, biochemical; inhibition, % at 3.7 µM; 2,000 tested, 36% active; in the data active = inhibition above about 14%
* marks the source's active call; other numbers are inactive results; x = not tested or not shown. An excerpt weighted towards active compounds, which were near 1.8% of everything screened.

SMILES	UHRF1 binding	Casp6 inh	TDP2 inh	NSD2 inh	MBD2 DNA inh	LEDGF integ inh	IN multimer up	TRFRET interf	IN-LEDGF confirm
CN1C2CCC1/C(=C/c1cccn1C)C(=O)/C2=C\c1cccn1C	-7	-3	10	18	-9	14*	0	0	-3
CCC(=O)N1C[C@@H](C)[C@@H](OC)CN(C)C(=O)c2ccc(NC(=O)c3cnccn3)cc2OC[C@@H]1C	x	4	x	x	x	x	x	x	x
CC(C)C1Nc2c(O)cc(Cl)c([N+](=O)[O-])c2C2C=CCC21 (stereo not drawn)	-5	22	3	26	-5	26*	1	-4	11
CC(C)NC(=O)NCC[C@H]1CC[C@H](NC(=O)Nc2ccccc2)[C@H](CO)O1	x	0	x	x	x	x	x	x	x
C[C@H](CO)N1C[C@H](C)[C@@H](CN(C)S(=O)(=O)c2ccc(Cl)cc2)Oc2ccc(NC(=O)Cc3cn(C)c4ccccc34)cc2C1=O	x	3	x	x	x	x	x	x	x
COc1ccc2c(CC(=O)N3CCN(S(=O)(=O)c4cccs4)CC3)coc2c1	5	x	-2	0	-6	6	x	x	x
CC(=O)Nc1cccc(C(=O)O)n1	1	-2	-2	-4	-2	-2	x	x	x
C=CCn1c(C)cc(C(=O)Cn2ncc(Cl)c(Cl)c2=O)c1C	20	5	0	7	7	26*	26*	-92	39*
Nc1nc(SCC(=O)N2N=C3/C(=C/c4ccco4)CCCC3C2c2ccco2)n[nH]1 (stereo not drawn)	-3	x	9	6	1	18*	1	-4	6
O=C(N/N=C/C=C\c1ccco1)c1cccs1	8	34	16	4	3	15*	8	-30	20*
COc1ccc(CNc2ccccc2)cc1Br	1	x	5	0	3	22*	0	2	3
O=C(C[C@H]1C=C[C@@H](NC(=O)C2CCOCC2)[C@H](CO)O1)Nc1ccccc1	x	3	x	x	x	x	x	x	x
Brc1cnc2nc(SC/C=C/c3ccccc3)[nH]c2c1	1	-6	-3	-1	0	37*	6	-29	4
COC(=O)CN1C(=O)[C@H]2[C@@H](/C=C/c3ccccc3)N3C(=O)CN(Cc4ccccc4)C(=O)[C@@]3(C)[C@H]2C1=O	-2	-1	-6	x	1	81*	0	-2	-17
C[C@@H]1CCCCO[C@H](CN(C)C(=O)C2CCCCC2)[C@@H](C)CN([C@@H](C)CO)C(=O)c2cc(NC(=O)c3ccccc3)ccc2O1	x	2	x	x	x	x	x	x	x
C=C(C)C(=O)Nc1cccc(C2=NOC3(C2)C[C@@H](C(N)=O)N(C(=O)[C@H]2CCC(=O)N2)C3)c1 (stereo partly drawn)	16	5	-3	x	11	28*	5	-25	24*
CCNC(=O)C[C@H]1C=C[C@@H](NC(=O)C2CCOCC2)[C@@H](CO)O1	x	2	x	x	x	x	x	x	x
O=C(Cc1cnn(-c2ccccc2)c1)c1ccc(O)c(O)c1O	5	x	-7	x	4	22*	10*	-36	18*
COc1cc(C=C2C(=O)C=CC2=O)ccc1O	97*	79*	9	x	102*	93*	7	-37	24*
Cc1cccc(/C(N)=N/OC(=O)Cc2cccc3ccccc23)c1	0	4	2	-2	1	2	x	x	x
COc1cccc(S(=O)(=O)N(C)C[C@H]2OCc3ccccc3-c3ccccc3C(=O)N([C@H](C)CO)C[C@@H]2C)c1	x	4	x	x	x	x	x	x	x
COc1ccc(/C=N/Nc2nc(N)cc(Cl)n2)cc1OC	-3	3	0	2	-2	28*	3	-13	-5
COc1cc(COC(=O)c2cnc(C)cn2)c(OC)cc1Br	0	8	14	11	-1	37*	3	-16	4
Cc1ccc(-c2nc3ccc(C)cn3c2Cc2ccsc2)cc1	13	3	-2	x	5	-1	x	x	x
CC1(c2nnc(Cc3ccccc3)o2)CC(c2cccnc2)=NO1 (stereo not drawn)	6	0	5	x	-2	92*	0	0	-1
SMILES	UHRF1 binding	Casp6 inh	TDP2 inh	NSD2 inh	MBD2 DNA inh	LEDGF integ inh	IN multimer up	TRFRET interf	IN-LEDGF confirm
N#Cc1ccccc1OCC(=O)NC1CCCCCC1	7	0	2	-1	7	2	x	x	x
C[C@@H]1CN([C@H](C)CO)C(=O)c2cccc(N(C)C)c2O[C@H]1CN(C)Cc1ccc(C(=O)Nc2ccccc2N)cc1	x	-4	x	x	x	x	x	x	x
Cc1ccc(S(=O)(=O)N(C)C[C@@H]2OCCCC[C@@H](C)Oc3ccc(NC(=O)NC(C)C)cc3C(=O)N([C@H](C)CO)C[C@@H]2C)cc1	x	-2	x	x	x	x	x	x	x
CC(C)CC(C(=O)Nc1cccc(O)c1)N1C(=O)c2ccccc2C1=O (stereo not drawn)	-2	-1	0	2	-3	0	x	x	x
O=C(COC(=O)c1ccc([N+](=O)[O-])o1)NC1CCCC1	-5	10	14	5	-9	2	x	x	x
O=C(NCCCc1ccccc1)[C@@H]1Cc2ccccc2CN1	0	0	-4	0	1	0	x	x	x
COc1ccc(OC)c(C2C(C#N)=C(N)Oc3cc(N)ccc32)c1 (stereo not drawn)	-4	x	-3	4	-5	14*	2	-9	-4
NC(Cc1c[nH]c2ccccc12)C(=O)NCc1ccco1 (stereo not drawn)	0	0	4	0	1	0	x	x	x
Cc1ccccc1-c1cc2nc(NCc3cccnc3)n(C)c(=O)c2s1	1	5	2	0	-5	91*	1	-4	0
CC(C)(C)OC(=O)N1Cc2ccccc2C[C@H]1C(=O)NC1CCCC1	-1	1	-2	-2	1	53*	0	0	-2
CCCCCC(=O)N1CCCC1	1	2	4	-1	3	-4	x	x	x
CCn1cc(S(=O)(=O)Nc2ccc(C)c(Cl)c2)cn1	0	1	11	0	3	-1	x	x	x
CCCNC(=O)N(C)C[C@@H]1Oc2ncc(-c3ccncc3)cc2C(=O)N([C@@H](C)CO)C[C@@H]1C	x	0	x	x	x	x	x	x	x
CCc1nc2c(OCC3COc4ccccc4O3)cccn2c1N(C)C(=O)c1cccc(OC)c1 (stereo not drawn)	-1	0	-5	3	3	20*	1	-6	0
COc1cccc(C#Cc2cnc3c(c2)C(=O)N([C@H](C)CO)C[C@@H](C)[C@@H](CN(C)C(=O)C2CCOCC2)O3)c1	x	-3	x	x	x	x	x	x	x
